Source: ChEMBL document CHEMBL1157665, “Novel 4-thiazolidinone derivatives as potential antifungal and antibacterial drugs” (2010)

How the values were obtained:
Pseudomonas aeruginosa [1] = assay: Antibacterial activity against Pseudomonas aeruginosa ATCC 27853 after 72 hrs by serial sub-cultivation method; format: functional; conditions: ATCC 27853, 72 h
Method in brief: (§1)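 MBC was found by serial sub-cultivation of 2 µl from the MIC wells into plates holding 100 µl broth per well, then incubation for 72 h. MBC is the lowest concentration with no visible growth, i.e. 99.5% killing of the original inoculum. Bacterial inoculum was 1.0 × 10^4 cfu per well in LB broth. Duplicate, repeated three times.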

Aspergillus versicolor [2] = assay: Antifungal activity against Aspergillus versicolor ATCC 11730 after 72 hrs by serial dilution method; format: functional; conditions: ATCC 11730, 72 h
Method in brief: (§2)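 Fungi were kept on malt agar at 4 °C and sub-cultured monthly. Spores were washed off the agar with sterile 0.85% saline containing 0.1% Tween 80 (v/v). Modified microdilution in 96-well plates. MIC is the lowest concentration with no visible growth under the binocular microscope. Inoculum checked on malt agar for contamination and validity.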

Pseudomonas aeruginosa [3] = assay: Antibacterial activity against Pseudomonas aeruginosa ATCC 27853 after 24 hrs; format: functional; conditions: ATCC 27853, 24 h
Method in brief: (§3)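 Broth microdilution MIC in 96-well plates. Compounds in LB broth with bacterial inoculum of 1.0 × 10^4 cfu per well, from suspensions adjusted with sterile saline to 1.0 × 10⁵ CFU/ml. Incubated 24 h at […] as printed. MIC taken as the lowest concentration with no visible growth under the binocular microscope. OD at 655 nm also read against blank. Streptomycin and ampicillin as positive controls. Duplicate, repeated three times.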

Listeria monocytogenes [4] = assay: Antibacterial activity against Listeria monocytogenes NCTC 7973 after 24 hrs; format: functional; conditions: NCTC 7973, 24 h; method in brief: as §3
Micrococcus flavus [5] = assay: Antibacterial activity against Micrococcus flavus ATCC 10240 after 24 hrs; format: functional; conditions: ATCC 10240, 24 h; method in brief: as §3
Salmonella typhimurium [6] = assay: Antibacterial activity against Salmonella Typhimurium ATCC 13311 after 72 hrs by serial sub-cultivation method; format: functional, Salmonella enterica subsp. enterica serovar Typhimurium; conditions: Salmonella enterica, ATCC 13311, 72 h; method in brief: as §1
Staphylococcus aureus [7] = assay: Antibacterial activity against Staphylococcus aureus ATCC 6538 after 72 hrs by serial sub-cultivation method; format: functional; conditions: ATCC 6538, 72 h; method in brief: as §1
Aspergillus fumigatus [8] = assay: Antifungal activity against Aspergillus fumigatus plant isolate after 72 hrs by serial sub-cultivation method
Proteus mirabilis [9] = assay: Antibacterial activity against Proteus mirabilis after 72 hrs by serial sub-cultivation method; format: functional; method in brief: as §1
Aspergillus fumigatus [10] = assay: Antifungal activity against Aspergillus fumigatus plant isolate after 72 hrs by serial dilution method
Escherichia coli [11] = assay: Antibacterial activity against Escherichia coli ATCC 35210 after 72 hrs by serial sub-cultivation method; format: functional; conditions: ATCC 35210, 72 h; method in brief: as §1
Aspergillus versicolor [12] = assay: Antifungal activity against Aspergillus versicolor ATCC 11730 after 72 hrs by serial sub-cultivation method; format: functional; conditions: ATCC 11730, 72 h
Method in brief: (§4)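 MFC was found by serial sub-cultivation of 2 µl into plates holding 100 µl broth per well, then incubation 72 h at 28 °C. MFC is the lowest concentration with no visible growth, taken as 99.5% killing of the original inoculum. Spore inocula came from malt agar cultures washed with 0.85% saline and 0.1% Tween 80.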

Talaromyces funiculosus [13] = assay: Antifungal activity against Penicillium funiculosum ATCC 36839 after 72 hrs by serial sub-cultivation method; format: functional; conditions: ATCC 36839, 72 h; method in brief: as §4
Escherichia coli [14] = assay: Antibacterial activity against Escherichia coli ATCC 35210 after 24 hrs; format: functional; conditions: ATCC 35210, 24 h; method in brief: as §3
Penicillium ochrochloron [15] = assay: Antifungal activity against Penicillium ochrochloron ATCC 9112 after 72 hrs by serial sub-cultivation method; format: functional; conditions: ATCC 9112, 72 h; method in brief: as §4
Fulvia fulva [16] = assay: Antifungal activity against Fulvia fulva TK 5318 after 72 hrs by serial sub-cultivation method; format: functional; conditions: TK 5318, 72 h; method in brief: as §4
Bacillus cereus [17] = assay: Antibacterial activity against Bacillus cereus clinical isolate after 72 hrs by serial sub-cultivation method; format: functional; method in brief: as §1
Micrococcus flavus [18] = assay: Antibacterial activity against Micrococcus flavus ATCC 10240 after 72 hrs by serial sub-cultivation method; format: functional; conditions: ATCC 10240, 72 h; method in brief: as §1
Talaromyces funiculosus [19] = assay: Antifungal activity against Penicillium funiculosum ATCC 36839 after 72 hrs by serial dilution method; format: functional; conditions: ATCC 36839, 72 h; method in brief: as §2
Aspergillus niger [20] = assay: Antifungal activity against Aspergillus niger ATCC 6275 after 72 hrs by serial sub-cultivation method; format: functional; conditions: ATCC 6275, 72 h; method in brief: as §4
Aspergillus niger [21] = assay: Antifungal activity against Aspergillus niger ATCC 6275 after 72 hrs by serial dilution method; format: functional; conditions: ATCC 6275, 72 h; method in brief: as §2
Bacillus cereus [22] = assay: Antibacterial activity against Bacillus cereus clinical isolate after 24 hrs; format: functional; method in brief: as §3
Listeria monocytogenes [23] = assay: Antibacterial activity against Listeria monocytogenes NCTC 7973 after 72 hrs by serial sub-cultivation method; format: functional; conditions: NCTC 7973, 72 h; method in brief: as §1
Staphylococcus aureus [24] = assay: Antibacterial activity against Staphylococcus aureus ATCC 6538 after 24 hrs; format: functional; conditions: ATCC 6538, 24 h; method in brief: as §3
Trichoderma viride [25] = assay: Antifungal activity against Trichoderma viride IAM 5061 after 72 hrs by serial sub-cultivation method; format: functional; conditions: IAM 5061, 72 h; method in brief: as §4
Aspergillus flavus [26] = assay: Antifungal activity against Aspergillus flavus ATCC 9643 after 72 hrs by serial sub-cultivation method; format: functional; conditions: ATCC 9643, 72 h; method in brief: as §4
Penicillium ochrochloron [27] = assay: Antifungal activity against Penicillium ochrochloron ATCC 9112 after 72 hrs by serial dilution method; format: functional; conditions: ATCC 9112, 72 h; method in brief: as §2
Trichoderma viride [28] = assay: Antifungal activity against Trichoderma viride IAM 5061 after 72 hrs by serial dilution method; format: functional; conditions: IAM 5061, 72 h; method in brief: as §2
Fulvia fulva [29] = assay: Antifungal activity against Fulvia fulva TK 5318 after 72 hrs by serial dilution method; format: functional; conditions: TK 5318, 72 h; method in brief: as §2
Proteus mirabilis [30] = assay: Antibacterial activity against Proteus mirabilis after 24 hrs; format: functional; method in brief: as §3
Salmonella typhimurium [31] = assay: Antibacterial activity against Salmonella Typhimurium ATCC 13311 after 24 hrs; format: functional, Salmonella enterica subsp. enterica serovar Typhimurium; conditions: Salmonella enterica, ATCC 13311, 24 h; method in brief: as §3
Aspergillus flavus [32] = assay: Antifungal activity against Aspergillus flavus ATCC 9643 after 72 hrs by serial dilution method; format: functional; conditions: ATCC 9643, 72 h; method in brief: as §2

O=C1N/C(=N/c2nc(C34CC5CC(CC(C5)C3)C4)cs2)S/C1=C\c1ccc(O)cc1
22.9 µM: MIC (Pseudomonas aeruginosa [3]) | MIC (Listeria monocytogenes [4]) | MIC (Micrococcus flavus [5]) | MFC (Aspergillus fumigatus [8]) | MFC (Aspergillus versicolor [12]) | MFC (Talaromyces funiculosus [13]) | MIC (Escherichia coli [14]) | MFC (Penicillium ochrochloron [15]) | MFC (Fulvia fulva [16]) | MBC (Bacillus cereus [17]) | MFC (Aspergillus niger [20]) | MFC (Trichoderma viride [25]) | MFC (Aspergillus flavus [26])
45.8 µM: MBC (Pseudomonas aeruginosa [1]) | MBC (Staphylococcus aureus [7]) | MBC (Escherichia coli [11]) | MBC (Micrococcus flavus [18]) | MBC (Listeria monocytogenes [23]) | MIC (Proteus mirabilis [30])
11.5 µM: MIC (Aspergillus fumigatus [10]) | MIC (Aspergillus niger [21]) | MIC (Trichoderma viride [28]) | MIC (Fulvia fulva [29]) | MIC (Salmonella typhimurium [31]) | MIC (Aspergillus flavus [32])
68.7 µM: MBC (Proteus mirabilis [9])
17.2 µM: MIC (Aspergillus versicolor [2]) | MBC (Salmonella typhimurium [6]) | MIC (Talaromyces funiculosus [19]) | MIC (Bacillus cereus [22]) | MIC (Staphylococcus aureus [24]) | MIC (Penicillium ochrochloron [27])

COc1cc(/C=C2\S/C(=N\c3nc(C45CC6CC(CC(C6)C4)C5)cs3)NC2=O)ccc1O
43.8 µM: MBC (Pseudomonas aeruginosa [1]) | MBC (Salmonella typhimurium [6]) | MBC (Staphylococcus aureus [7]) | MIC (Proteus mirabilis [30])
65.7 µM: MBC (Proteus mirabilis [9])
11 µM: MIC (Listeria monocytogenes [4]) | MIC (Micrococcus flavus [5]) | MIC (Escherichia coli [14]) | MIC (Bacillus cereus [22]) | MIC (Trichoderma viride [28]) | MIC (Fulvia fulva [29])
21.9 µM: MFC (Aspergillus fumigatus [8]) | MFC (Aspergillus versicolor [12]) | MFC (Talaromyces funiculosus [13]) | MFC (Penicillium ochrochloron [15]) | MFC (Fulvia fulva [16]) | MBC (Bacillus cereus [17]) | MBC (Micrococcus flavus [18]) | MFC (Aspergillus niger [20]) | MBC (Listeria monocytogenes [23]) | MIC (Staphylococcus aureus [24]) | MFC (Trichoderma viride [25]) | MFC (Aspergillus flavus [26]) | MIC (Salmonella typhimurium [31])
16.4 µM: MIC (Aspergillus versicolor [2]) | MIC (Pseudomonas aeruginosa [3]) | MIC (Aspergillus fumigatus [10]) | MBC (Escherichia coli [11]) | MIC (Talaromyces funiculosus [19]) | MIC (Aspergillus niger [21]) | MIC (Penicillium ochrochloron [27]) | MIC (Aspergillus flavus [32])
